In ChEMBL document CHEMBL1124791, “Structure-activity relationships of the lissoclinamides: cytotoxic cyclic peptides from the ascidian Lissoclinum patella” (J Med Chem, 1990):
In brackets after ≈: the same amount, converted by molar mass.

How the values were obtained:
[1] = test system: T-24; assay: Concentration required for 50% inhibition of growth by the compound in transitional bladder carcinoma T24 cells; assay type: functional, cell-based, Homo sapiens
In short: (§1)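 Cells kept in RPMI 1640 with 10% fetal calf serum at 37 °C, 5% CO2, then plated at 1 × 10^4 per 100 μL and left overnight. Exposure to varying concentrations for 1 h, followed by 48 h incubation. MTT (5 mg/mL stock) added for 4 h at 37 °C and formazan dissolved in 0.08 M HCl/2-propanol. Absorbance read at 540 nm against 690 nm reference. Three experiments, eight assays per point.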

[2] = Concentration required for 50% inhibition of growth by the compound in normal peripheral blood lymphocytes; assay type: functional, cell-based, Homo sapiens
In short: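 Human lymphocytes isolated from whole blood on Ficoll Paque, stimulated with PHA (1 μL/mL) for 72 h and plated at 1 × 10^5/mL. Compounds added over 100 to 0.1 μg/mL. Survival measured after 24 h by MTT colorimetric assay, with formazan dissolved in acidic 2-propanol and absorbance read at 540 nm.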

[3] = test system: MRC5CV1; assay: Concentration required for 50% inhibition of growth by the compound in SV-40 transformed fibroblasts (MRC5CV1); assay type: functional, cell-based; settings: Homo sapiens; in short: as §1
[4] = Homo sapiens, T-24, read-out: IC50

Row | SMILES | IC50 [1, 4] | IC50 [2] | IC50 [3] | IC50 ([1]; t-24)
1 | CC(C)[C@@H]1NC(=O)[C@H]2N=C(O[C@@H]2C)[C@@H]2CCCN2C(=O)[C@H](Cc2ccccc2)NC(=O)[C@@H]2CSC(=N2)[C@H](Cc2ccccc2)NC(=O)[C@@H]2CSC1=N2 | 0.06 µg/mL (≈ 0.0806 µM) | 0.08 µg/mL (≈ 0.108 µM) | 0.04 µg/mL (≈ 0.0538 µM) | 
2 | CC(C)C1NC(=O)C2N=C(OC2C)C2CCCN2C(=O)C(Cc2ccccc2)NC(=O)c2csc(n2)C(Cc2ccccc2)NC(=O)c2csc1n2 (stereo not given) | 10 µg/mL (≈ 13.5 µM) | 20 µg/mL (≈ 27 µM) | 15 µg/mL (≈ 20.3 µM) | 
3 | CC(C)C1NC(=O)C2N=C(OC2C)C2CCCN2C(=O)C(Cc2ccccc2)NC(=O)c2csc(n2)C(Cc2ccccc2)NC(=O)C2CSC1=N2 (stereo in doubt; form 1) |  | 8 µg/mL (≈ 10.8 µM) | 1 µg/mL (≈ 1.35 µM) | 6 µg/mL (≈ 8.09 µM)
4 | CC(C)C1NC(=O)C2N=C(OC2C)C2CCCN2C(=O)C(Cc2ccccc2)NC(=O)c2csc(n2)C(Cc2ccccc2)NC(=O)C2CSC1=N2 (stereo in doubt; form 2) |  |  |  | 0.8 µg/mL (≈ 1.08 µM)
